Measurements from different studies.
Each line is one published result; the experiments were not run side by side.
Target: Serine/threonine-protein kinase NIM1 (NIM1K, Homo sapiens, UniProt Q8IY84)

| Compound | observed | action | technique | tested at | endpoint | value |
| --- | --- | --- | --- | --- | --- | --- |
| COc1cc(Cl)c(C(=O)N[C@@H](CN[C@H]2CC[C@@H](N)CC2)Cc2ccc(C#N)cc2)cc1-c1ccc(CN[C@H](C)c2ccc(C)cc2)o1 | enzyme activity | inhibitor |  | 1 µM | remaining activity | 98% |
| O=C(Nc1cnn(-c2csc(C(=O)NC3COC3)c2)c1)Nc1c(F)cccc1Cl | enzyme activity | inhibitor |  | 5 µM | remaining activity | 70.7% |
| COc1cc(-c2cn(C3CCc4ccccc4N(CC(F)(F)F)C3=O)nn2)ccc1-n1ccc(C)n1 (centres unmarked) | cell-free assay |  | competition with immobilised ligand | 1 µM | remaining binding | 80% |
| Cc1cc(NC(=O)c2cccc3cc(-c4cccc5[nH]nc(N)c45)ccc23)ccc1F | enzyme activity | inhibitor |  | 0.1 µM | activity vs control | 115% |
| O=C(Nc1cnn(-c2csc(C(=O)NC3COC3)c2)c1)Nc1ccccc1Cl | enzyme activity | inhibitor |  | 5 µM | remaining activity | 101% |
| Nc1ncnc2occ(-c3ccc(NC(=O)Nc4cc(C(F)(F)F)ccc4F)cc3)c12 | cell-free assay | inhibitor |  | 20 µM | remaining signal | 67% |
| Cc1ccc(NC(=O)c2ccc(C)c(C(F)(F)F)c2)cc1C#Cc1nn(C2CCC(O)CC2)c2ncnc(N)c12 (centres unmarked) | cell-free assay |  |  | 10 µM | remaining signal | 131% |
| CC/C(=N\NC(=O)NCc1cccc(O)c1)c1ccc(O)c(C)c1O | enzyme activity | inhibitor |  | 0.1 µM | inhibition | -2.9% |
| CN1CC(Oc2cnc(C#N)cc2-c2ccn3nc(NC(=O)C4CC4)cc3c2)C1 | enzyme activity | inhibitor |  | 1 µM | inhibition | 8% |
| Cc1cnc(NC2CCOCC2)nc1-n1cnc(C(=O)NC(CN)c2cc(F)cc(Cl)c2)c1 (centres unmarked) | enzyme activity | inhibitor | radiometric | 1 µM | remaining activity | 40% |
| Cc1c(C(=O)O)cc(-c2ccc(C3CCNCC3)cc2)c2ccc(-c3ccc(C(F)(F)F)cc3)cc12 | binding |  | competition with immobilised ligand | 1 µM | remaining binding | 92% |
